The labels stand for the following.
B1: tRNA (parent)
chain: GUUCCGUUGGCGUAAUGGUAACGCGUCUCCCUCCUAAGGAGAAGACUGCGGGUUCGAGUCCCGUACGGAACG

Variants at the floor of the assay were thinned out.

The variants in the series derive from B1. The series is described as follows: yeast fitness relative to wild type (ratio to wild type); higher = fitter; tRNA-Arg(CCU), competitive growth, 37 C, YPD. In outline: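 Variants of the tRNA-Arg(CCU) gene, chemically synthesised with a 3% per-site mutation rate at 69 sites, were placed at the native genomic locus in Saccharomyces cerevisiae. The pooled strains were competed in YPD at 37°C for 24 hours in six parallel replicates. Gene amplicons from the start population and from each end population were read by 100-nucleotide paired-end sequencing. Darwinian fitness relative to wild type came from changes in genotype frequencies; genotypes needed ≥ 100 starting reads, and estimates < 0.5 were set to 0.5.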
In the case of C33G G41A U47A C61U A69U, the yeast fitness is no more than 0.5.

For G38C A42G U64G, the yeast fitness came to 0.781. For G25C G67C, the yeast fitness turned out to be 0.797. C46G G52C: the yeast fitness is 0.585.

Turning to C22G C27U, the yeast fitness was 0.884.

For the variant C11G U47A, the yeast fitness was determined as 0.686. The same measure for C24G A36U U54A: no more than 0.5. The same measure for C27A A40C A43G: no more than 0.5. The same measure for A20G C24G C60A: no more than 0.5. G44C C66A: the yeast fitness is 0.688. The same measure for G17A A21U C34G G38C G56C: no more than 0.5; for A20U C29U A37U: no more than 0.5. The same measure for G17C G44C: 0.58; for C5G A36G A43U A69C: 0.655. As for A14U A43C C46U, the yeast fitness was no more than 0.5. For C33A C49A C60A, the yeast fitness was 0.714.

As for G6A A20C C27U, the yeast fitness came to 0.663. Under G9A G12C C31A C33G A45G stands 0.611. Under U8A U64G stands 0.554; under G17C G48A A65C, 0.654; under U7C G50C A70G, no more than 0.5. Regarding C34A C49A G51C, the yeast fitness stood at 0.591. Under G38C U47G stands 0.538. Under G6A A15G C29U stands 0.607; under C4A G10C G58A, 0.713. Under A14C A57C G68C stands no more than 0.5; under U16A A37G A40C G58A, 0.604. As for G9A A21G G58C A70C, the yeast fitness was no more than 0.5. Under U8C C34U A45C A69C A70C stands no more than 0.5; under C30G A70C, 0.719. The same measure for C33U C49U: 0.849; for G25C A40U C49U: 0.66; for G12C C61G: 0.635. Under C11U A36C A65C C66U stands 0.558; under C5U C30G C31A G63C, no more than 0.5. U53A C61A: the yeast fitness was found to be 0.509. Under A20C C24U C55U stands no more than 0.5; under C11G A45C U47C C61U A69G, no more than 0.5; under C4A G9A C49A U53C, no more than 0.5.

For the variant C31U C61A A69U, the yeast fitness was 0.633. Under U13A U32G A45G A70G stands no more than 0.5; under U3A G23C, 0.653. For A37C U59G, the yeast fitness turned out to be 0.712. The same measure for C29A G56C C61A: no more than 0.5.

Consider G6C C27U G56A C61U, for which the yeast fitness was no more than 0.5. As to A14C C29G C30A C62A A69C, the yeast fitness was no more than 0.5. The same measure for U2C C31G U35A A69U: no more than 0.5. Under C5A A21C stands 0.821; under G9A C31U C55U, 0.694. The same measure for U13G C29U G68C: no more than 0.5; for C11U C31A A42G: 0.525.

Take A14G A37U A65C: the yeast fitness turned out to be 0.543.

With C11G C24A C66U, the yeast fitness was no more than 0.5. The same measure for U2C G48A C60A A70G: no more than 0.5; for C22G G63A: 0.891; for G25C C33A A45C C46A: 0.518. Under A21U C27G C31A C46A G56C stands no more than 0.5; under C5U U8A U59G, no more than 0.5; under A15C U19A C24G C34G C46U U54C C61A A70U, no more than 0.5. The same measure for C29A A37G A57G G67C A69U: no more than 0.5; for U2G C30U A40C G63C U64C: no more than 0.5. For U3G C31A A45C, the yeast fitness was no more than 0.5. The same measure for U19C A40C U53A: 0.532; for A21U C24A A69C: no more than 0.5; for C30A U53A C66U: no more than 0.5.

On to A21G G41C A45U, for which the yeast fitness came out at 0.546. Regarding G6A G44A C61G, the yeast fitness was no more than 0.5. On to U3A A37U C66A, for which the yeast fitness was no more than 0.5. On to C5U U7C A15U A40U U59A A65U G68A, for which the yeast fitness worked out at 0.542. Under U2C A15U A20U C27U C61G stands no more than 0.5. G23C C49U: the yeast fitness stood at 0.71. For C5G G56A C62G, the yeast fitness was determined as 0.543. On to U32A G39A, for which the yeast fitness came out at 0.792. Under U3G C5G G10A C30A C31G U47G C49A C60U G67A stands no more than 0.5; under C5A A14G A40G G41A A45U U53C A57C, no more than 0.5.

For A40U A43C G68A, the yeast fitness stood at 0.605. The same measure for C11U C31G A57U G67U: no more than 0.5; for U3C G12A C29G C34U A36C C61A: 0.587; for U16A U47C G63A: 0.869. Under U2C C22G C31U C60U C61U stands 0.527; under U13C G56C, 0.549.

As to C5A G12A C60G, the yeast fitness was no more than 0.5. C22A G52A: the yeast fitness is 0.637. The same measure for C24G C27G A40C U47A: no more than 0.5. With A37U C62U G67A, the yeast fitness is no more than 0.5. The same measure for G6C U59C: 0.656; for C11A G25A U53A: no more than 0.5. Under C5G C33G C60G C66G stands 0.584. Under G9A G12A C22G A43G C46G C66U stands no more than 0.5.

As to U26C C33A A40U, the yeast fitness worked out at 0.668. Take C4G U7G A65G: the yeast fitness was determined as 0.622. The same measure for U19G A43U A65G G68A: 0.512. Regarding U3C C27U C30U U53A A69C, the yeast fitness is no more than 0.5. As to A14C G18A C22G A57U, the yeast fitness is no more than 0.5. The same measure for G9A A40C U54C: 0.753; for U64A A70U: 0.884. The same measure for U32A C46A A57G: 0.614. Regarding C4A A37G A45C C66G, the yeast fitness was no more than 0.5.

For U19A C62A, the yeast fitness turned out to be 0.774.

As for G23C C27A A45G G51C G68A, the yeast fitness was 0.701.

Take G10A G41C C61G: the yeast fitness is no more than 0.5. Under A15C C31G U32A C33U C34G stands no more than 0.5; under G18A C29U U35C G52C, no more than 0.5. The same measure for A15U C27A C62A A69U: no more than 0.5. Under C22U A36U C49U G58C stands 0.575; under G17C U28G U54A C62U A70C, no more than 0.5; under U7A A14C A42G A57U, no more than 0.5. For C22U U32A C34U C66U, the yeast fitness is no more than 0.5. Consider C4U C24U C66U A70C, for which the yeast fitness is 0.51. The same measure for U7C C30U G44A G56A: 0.522; for C27U C61A: 0.62; for A15G C46G C61G: 0.567. As for C5G G44C, the yeast fitness stood at 0.688. Under G48A G68U A70C stands 0.809; under U28C A42U, 0.816. Under A20G C27A C46A stands 0.737; under U32C A42U U64A A65G, no more than 0.5. On to C4G U16C G44A G48A G50C, for which the yeast fitness was found to be 0.511. Take C11A A37U G48A: the yeast fitness is no more than 0.5. Take U13C A37C: the yeast fitness came to 0.713. The same measure for U3A G9A U28G: no more than 0.5.

Consider U19C C24G A37U C46U U47A, for which the yeast fitness is no more than 0.5. Under C34A A42U G58A C62U G63A stands no more than 0.5; under C5G C11U A37C C49U, 0.609; under G9A C11U A36C, no more than 0.5. Under A20G G25C C34U G41A C49G stands no more than 0.5; under C5A C24U C29U C33U C34G A42U G58A, no more than 0.5; under A37U C55G, 0.609.

Regarding G12C A15C U19A C34U C49A, the yeast fitness is no more than 0.5. Under C5U U26G C49G stands no more than 0.5. The same measure for U19G C29A U54A: no more than 0.5; for G9A G38A: 0.976. As for C55U C61A A65G, the yeast fitness is no more than 0.5. Under A20C G56A A70G stands 0.611.

For the variant G23C C24A C30G A37C A45U G68C, the yeast fitness was no more than 0.5. As for A14C C27G C60A A65U, the yeast fitness is no more than 0.5.

As to U7G C11G C34U G41A A57U C66U, the yeast fitness is no more than 0.5.

On to G12A G17C C66U, for which the yeast fitness is no more than 0.5. Under A14U C30A C66U A70G stands 0.64. Under U13C C31U U54C G58C C61A A69U stands no more than 0.5; under U26C U32C A37G C49G, no more than 0.5. Regarding G52A A57U C61G, the yeast fitness is no more than 0.5.

On to C4U C11G G18A G23C U47G G50A, for which the yeast fitness was no more than 0.5. The same measure for C29G C34A C60A: no more than 0.5. Turning to A40C A57U C60G C66G, the yeast fitness was no more than 0.5.

With G17A C22A A45C G63C C66U, the yeast fitness is no more than 0.5. As for C24U C29U A36C A42U A57U, the yeast fitness was found to be 0.518.

For the variant A21C U28A C55G A57U G67A, the yeast fitness was no more than 0.5.

Take C30G U54G: the yeast fitness was no more than 0.5. For U7C A37C, the yeast fitness was 0.862. In the case of G6A C33A A37C G58A C66U G67U, the yeast fitness is no more than 0.5.

With G6C A42G, the yeast fitness turned out to be 0.815. The same measure for A40G G58A A70U: 0.61.

Turning to A15C C29U C31U, the yeast fitness is no more than 0.5.

With A15G A70U, the yeast fitness is 1.03. Under U2C G10C C11U C34A A37C stands 0.609; under G12A A21G C34U, no more than 0.5; under G38A C60G, 0.623. Turning to U7A C34A, the yeast fitness worked out at 0.662. As for U2G C5A U19A, the yeast fitness came out at 0.552. Under U28C U59C G67A stands 0.532. Turning to U13C A43G A45U, the yeast fitness stood at 0.587. With A42C G50C G56A, the yeast fitness was no more than 0.5.

On to U16G A45G C66U, for which the yeast fitness came to 0.771.

Take U26G C27U A70U: the yeast fitness is no more than 0.5. Under A14U C24G A57C A65G stands no more than 0.5; under A15C C30G, 0.541.

Source of the values: the RNAGym collection of RNA variant scans (doi:10.1126/science.aae0568).
